Values belong to the compound of their own block, whether it stands above or below them.
What was measured:
[1] = target: Disintegrin and metalloproteinase domain-containing protein 17 (Homo sapiens, UniProt P78536); assay: Inhibition of TACE assessed as inhibition of pro-TNFalpha peptide cleavage
[2] = AUC in rat at 10 mg/kg, po; format: ADME, organism-based; parameters: dose 10 mg/kg, route oral; conditions: plasma
[3] = tested on: Rattus norvegicus; assay: AUC in rat at 3 mg/kg, iv; format: ADME, organism-based, Plasma; parameters: dose 3 mg/kg, route intravenous; conditions: in vivo
[4] = tested on: Rattus norvegicus; assay: Half life in rat at 3 mg/kg, iv; format: ADME, organism-based; parameters: dose 3 mg/kg, route intravenous; conditions: in vivo
Summary of the method: (§1)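 Rats were dosed separately at 3 mg/kg iv and 10 mg/kg po. Reported parameters were AUC (µM h), T1/2 (h), Cl (L/h/kg) and Vss (L/kg) after iv dosing, and AUC, Cmax (µM), Tmax (h) and F% after oral dosing.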

[5] = tested on: Rattus norvegicus; assay: Clearance in rat at 3 mg/kg, iv; format: ADME, organism-based; parameters: dose 3 mg/kg, route intravenous; conditions: in vivo; summary of the method: as §1
[6] = tested on: Rattus norvegicus; assay: Volume of distribution at steady state in rat at 3 mg/kg, iv; format: ADME, organism-based; parameters: dose 3 mg/kg, route intravenous; conditions: in vivo; summary of the method: as §1
[7] = Cmax in rat at 10 mg/kg, po; format: ADME, organism-based; parameters: dose 10 mg/kg, route oral; conditions: in vivo; summary of the method: as §1
[8] = Tmax in rat at 10 mg/kg, po; format: ADME, organism-based; parameters: dose 10 mg/kg, route oral; conditions: in vivo; summary of the method: as §1
[9] = Oral bioavailability in rat at 10 mg/kg; format: ADME, organism-based; conditions: in vivo; summary of the method: as §1
[10] = target: T1, Interstitial collagenase (Homo sapiens) (UniProt P03956); assay: Inhibition of MMP1
T1 sequence (whole entry): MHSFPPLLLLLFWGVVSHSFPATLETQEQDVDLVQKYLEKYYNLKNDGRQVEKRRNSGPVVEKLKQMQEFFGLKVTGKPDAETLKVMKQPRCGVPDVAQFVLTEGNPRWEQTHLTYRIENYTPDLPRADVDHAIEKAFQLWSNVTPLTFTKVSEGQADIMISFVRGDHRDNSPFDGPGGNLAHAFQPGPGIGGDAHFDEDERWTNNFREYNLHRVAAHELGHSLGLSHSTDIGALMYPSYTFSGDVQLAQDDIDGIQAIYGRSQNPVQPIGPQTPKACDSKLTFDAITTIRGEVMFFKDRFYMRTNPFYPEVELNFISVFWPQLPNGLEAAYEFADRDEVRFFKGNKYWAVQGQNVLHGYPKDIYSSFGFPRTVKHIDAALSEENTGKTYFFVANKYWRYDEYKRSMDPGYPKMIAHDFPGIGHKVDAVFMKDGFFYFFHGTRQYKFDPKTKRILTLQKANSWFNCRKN

[11] = target: Stromelysin-1 (Homo sapiens) (UniProt P08254); assay: Inhibition of MMP3
[12] = target: T2, Matrilysin (Homo sapiens) (UniProt P09237); assay: Inhibition of MMP7
T2 sequence (whole entry): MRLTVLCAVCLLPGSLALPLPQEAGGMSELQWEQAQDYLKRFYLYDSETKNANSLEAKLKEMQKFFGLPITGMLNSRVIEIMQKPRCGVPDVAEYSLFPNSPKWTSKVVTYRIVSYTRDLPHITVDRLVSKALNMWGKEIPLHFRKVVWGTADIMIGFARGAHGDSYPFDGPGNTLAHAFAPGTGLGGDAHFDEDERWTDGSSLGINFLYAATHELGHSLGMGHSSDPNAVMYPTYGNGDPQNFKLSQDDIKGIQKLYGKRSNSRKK

[13] = target: Matrix metalloproteinase-9 (Homo sapiens) (UniProt P14780); assay: Inhibition of MMP9
[14] = target: Collagenase 3 (Homo sapiens) (UniProt P45452); assay: Inhibition of MMP13
[15] = target: Matrix metalloproteinase-14 (Homo sapiens) (UniProt P50281); assay: Inhibition of MMP14
[16] = target: T3, Disintegrin and metalloproteinase domain-containing protein 10 (Homo sapiens) (UniProt O14672); assay: Inhibition of ADAM10
T3 sequence (whole entry): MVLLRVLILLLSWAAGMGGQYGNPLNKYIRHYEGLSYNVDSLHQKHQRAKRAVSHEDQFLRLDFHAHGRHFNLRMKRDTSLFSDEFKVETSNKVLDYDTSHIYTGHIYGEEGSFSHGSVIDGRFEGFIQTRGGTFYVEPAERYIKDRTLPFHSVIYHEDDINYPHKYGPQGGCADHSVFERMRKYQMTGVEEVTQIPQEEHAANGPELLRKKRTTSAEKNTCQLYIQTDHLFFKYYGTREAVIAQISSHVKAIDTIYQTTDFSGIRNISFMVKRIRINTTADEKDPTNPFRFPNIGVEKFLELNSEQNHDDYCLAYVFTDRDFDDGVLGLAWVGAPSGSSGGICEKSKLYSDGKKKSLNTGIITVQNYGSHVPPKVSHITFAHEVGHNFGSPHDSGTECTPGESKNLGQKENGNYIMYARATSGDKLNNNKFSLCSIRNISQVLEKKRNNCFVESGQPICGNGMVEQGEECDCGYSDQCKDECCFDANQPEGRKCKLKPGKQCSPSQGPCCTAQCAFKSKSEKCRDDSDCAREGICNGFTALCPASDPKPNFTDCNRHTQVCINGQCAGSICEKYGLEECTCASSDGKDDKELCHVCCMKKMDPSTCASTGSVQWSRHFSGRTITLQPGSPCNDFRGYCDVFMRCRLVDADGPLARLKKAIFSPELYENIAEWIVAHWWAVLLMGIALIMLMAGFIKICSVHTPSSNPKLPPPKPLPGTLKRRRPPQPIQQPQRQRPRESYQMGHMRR

[17] = target: 72 kDa type IV collagenase (Homo sapiens) (UniProt P08253); assay: Inhibition of MMP2
Chain of 72 kDa type IV collagenase (Homo sapiens) (P08253 110-660 limits assumed): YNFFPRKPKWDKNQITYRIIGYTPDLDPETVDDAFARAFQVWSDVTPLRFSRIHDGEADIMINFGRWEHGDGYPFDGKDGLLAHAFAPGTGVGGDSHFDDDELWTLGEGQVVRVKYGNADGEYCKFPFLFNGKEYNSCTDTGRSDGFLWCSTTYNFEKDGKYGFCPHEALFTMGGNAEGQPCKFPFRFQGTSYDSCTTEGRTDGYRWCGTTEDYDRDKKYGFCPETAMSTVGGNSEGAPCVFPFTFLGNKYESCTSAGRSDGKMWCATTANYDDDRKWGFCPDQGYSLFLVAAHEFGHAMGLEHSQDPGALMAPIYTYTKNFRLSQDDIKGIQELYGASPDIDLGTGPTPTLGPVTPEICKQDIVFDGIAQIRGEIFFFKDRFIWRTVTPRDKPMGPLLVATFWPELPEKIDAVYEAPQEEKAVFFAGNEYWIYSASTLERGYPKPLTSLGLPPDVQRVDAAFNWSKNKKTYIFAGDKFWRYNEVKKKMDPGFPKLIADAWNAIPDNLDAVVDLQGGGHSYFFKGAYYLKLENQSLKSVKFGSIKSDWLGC

Chain of Matrix metalloproteinase-9 (Homo sapiens) (P14780 whole entry): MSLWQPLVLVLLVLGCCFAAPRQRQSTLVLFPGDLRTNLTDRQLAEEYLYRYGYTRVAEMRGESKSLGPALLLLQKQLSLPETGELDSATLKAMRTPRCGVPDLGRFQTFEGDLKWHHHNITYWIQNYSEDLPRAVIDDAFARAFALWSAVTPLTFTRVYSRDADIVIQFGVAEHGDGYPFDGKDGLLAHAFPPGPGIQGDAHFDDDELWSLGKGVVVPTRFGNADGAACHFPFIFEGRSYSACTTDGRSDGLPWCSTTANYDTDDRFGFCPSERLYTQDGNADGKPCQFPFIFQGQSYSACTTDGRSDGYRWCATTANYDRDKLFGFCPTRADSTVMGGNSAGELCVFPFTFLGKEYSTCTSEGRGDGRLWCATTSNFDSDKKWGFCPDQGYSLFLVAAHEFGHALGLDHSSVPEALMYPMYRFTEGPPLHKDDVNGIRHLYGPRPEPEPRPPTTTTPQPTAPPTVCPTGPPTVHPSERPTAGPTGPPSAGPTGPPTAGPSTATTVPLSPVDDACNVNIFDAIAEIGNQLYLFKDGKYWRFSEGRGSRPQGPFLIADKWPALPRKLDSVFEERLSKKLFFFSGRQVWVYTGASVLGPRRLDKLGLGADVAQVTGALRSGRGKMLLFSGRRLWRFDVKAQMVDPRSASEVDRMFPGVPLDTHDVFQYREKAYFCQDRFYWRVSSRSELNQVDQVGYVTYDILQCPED
Chain of Stromelysin-1 (Homo sapiens) (P08254 100-477 limits assumed): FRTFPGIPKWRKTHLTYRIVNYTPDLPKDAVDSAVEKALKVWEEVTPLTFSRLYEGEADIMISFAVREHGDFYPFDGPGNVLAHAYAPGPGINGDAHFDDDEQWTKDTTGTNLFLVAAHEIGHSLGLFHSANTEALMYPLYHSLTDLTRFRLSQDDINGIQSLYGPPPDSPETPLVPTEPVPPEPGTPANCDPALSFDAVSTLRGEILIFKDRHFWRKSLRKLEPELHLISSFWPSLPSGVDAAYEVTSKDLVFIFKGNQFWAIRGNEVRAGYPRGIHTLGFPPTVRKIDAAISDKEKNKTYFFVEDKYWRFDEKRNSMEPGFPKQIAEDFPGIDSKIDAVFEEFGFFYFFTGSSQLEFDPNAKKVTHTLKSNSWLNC
Chain of Disintegrin and metalloproteinase domain-containing protein 17 (P78536 whole entry, the tested form may be a part): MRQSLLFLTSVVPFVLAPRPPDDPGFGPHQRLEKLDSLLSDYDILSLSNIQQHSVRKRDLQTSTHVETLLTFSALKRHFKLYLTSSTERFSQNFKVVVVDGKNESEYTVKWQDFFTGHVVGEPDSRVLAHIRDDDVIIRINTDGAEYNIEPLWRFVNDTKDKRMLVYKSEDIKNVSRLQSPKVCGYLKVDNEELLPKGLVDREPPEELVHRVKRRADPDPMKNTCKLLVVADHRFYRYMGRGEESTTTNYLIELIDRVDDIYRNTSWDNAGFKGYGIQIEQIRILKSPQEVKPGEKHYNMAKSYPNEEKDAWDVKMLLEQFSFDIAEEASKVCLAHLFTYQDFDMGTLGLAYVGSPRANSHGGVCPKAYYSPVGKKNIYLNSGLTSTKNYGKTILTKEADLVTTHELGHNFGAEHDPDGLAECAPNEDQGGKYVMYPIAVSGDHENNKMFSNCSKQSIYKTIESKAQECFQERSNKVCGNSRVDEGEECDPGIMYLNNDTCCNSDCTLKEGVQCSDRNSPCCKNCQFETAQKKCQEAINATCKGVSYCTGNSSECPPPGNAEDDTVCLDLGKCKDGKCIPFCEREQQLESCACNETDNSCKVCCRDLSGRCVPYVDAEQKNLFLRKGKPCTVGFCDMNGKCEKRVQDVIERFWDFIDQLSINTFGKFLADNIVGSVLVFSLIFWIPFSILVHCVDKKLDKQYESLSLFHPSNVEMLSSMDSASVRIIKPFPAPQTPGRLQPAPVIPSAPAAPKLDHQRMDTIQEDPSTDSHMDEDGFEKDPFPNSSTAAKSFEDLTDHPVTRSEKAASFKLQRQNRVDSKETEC

Compound: COc1ccc2c(c1)C(=O)N(C[C@@]1(c3ccc(-c4cccc(-c5csc(C)n5)c4)cc3)NC(=O)NC1=O)C2
Ki [1]: 31 nM

Ki [1]: 3 nM
Compound: COc1ccc2c(c1)C(=O)N(C[C@@]1(c3ccc(-c4ccc(C(N)=O)cc4)cc3)NC(=O)NC1=O)C2

AUC [2]: 9.1 µM·h
AUC [3]: 19 µM·h
t1/2 [4]: 4.3 h
CL [5]: 103 mL/min/kg
Vdss [6]: 0.3 L/kg
Cmax [7]: 2.96 µM
Tmax [8]: 0.58 h
bioavailability [9]: 14.1%
INH [10]: 655 nM
INH [11]: 3.61 nM
INH [12]: 17.4 µM
INH [13]: 124 nM
INH [14]: 155 nM
INH [15]: 25 nM
INH [16]: 216 nM
Compound: COc1ccc2c(c1)C(=O)N(C[C@@]1(c3ccc(-c4cccnc4)cc3)NC(=O)NC1=O)C2

AUC [2]: 13 µM·h
Ki [1]: 0.5 nM
AUC [3]: 21 µM·h
t1/2 [4]: 4.4 h
CL [5]: 91.7 mL/min/kg
Vdss [6]: 0.3 L/kg
Cmax [7]: 3.3 µM
Tmax [8]: 1.7 h
bioavailability [9]: 19%
INH [10]: 1740 nM
INH [17]: 86 nM
INH [11]: 434 nM
INH [12]: 30 µM
INH [13]: 212 nM
INH [14]: 194 nM
INH [15]: 36 nM
INH [16]: 253 nM
Compound: COc1ccc2c(c1)C(=O)N(C[C@@]1(c3ccc(-c4ccnc(C)c4)cc3)NC(=O)NC1=O)C2

Compound: COc1ccc2c(c1)C(=O)N(C[C@@]1(c3ccc(-c4cc(-c5ccccc5)no4)cc3)NC(=O)NC1=O)C2
Ki [1]: 28 nM

Compound: COc1ccc2c(c1)C(=O)N(C[C@@]1(c3ccc(C4(C)NC(=O)NC4=O)cc3)NC(=O)NC1=O)C2 (stereo partly drawn)
Ki [1]: 2.6 nM

Ki [1]: 0.6 nM
Compound: COc1ccc2c(c1)C(=O)N(C[C@@]1(c3ccc(-c4nccs4)cc3)NC(=O)NC1=O)C2

Ki [1]: 0.2 nM
Compound: O=C1NC(=O)[C@](CN2Cc3ccc(F)cc3C2=O)(c2ccc(-c3ccc(=O)[nH]c3)cc2)N1

Ki [1]: 9 nM
Compound: COC(=O)c1ccc(-c2ccc([C@]3(CN4Cc5ccc(OC)cc5C4=O)NC(=O)NC3=O)cc2)cc1

Compound: COc1ccc2c(c1)C(=O)N(C[C@@]1(c3ccc(-c4cncnc4)cc3)NC(=O)NC1=O)C2
Ki [1]: 0.9 nM

Ki [1]: 0.6 nM
Compound: COc1ccc2c(c1)C(=O)N(C[C@@]1(c3ccc(-c4ccncc4)cc3)NC(=O)NC1=O)C2

Compound: O=C1NC(=O)[C@](CN2Cc3ccc(F)cc3C2=O)(c2ccc(-c3c[nH]c(=O)c(Cl)c3)cc2)N1
Ki [1]: 0.1 nM

Ki [1]: 1.4 nM
Compound: COc1ccc2c(c1)C(=O)N(C[C@@]1(c3ccc(-c4ccnc(N)c4)cc3)NC(=O)NC1=O)C2

Ki [1]: 2 nM
Compound: O=C1NC(=O)[C@](CN2Cc3ccc(F)cc3C2=O)(c2ccc(-c3ccc(F)cc3F)cc2)N1

Ki [1]: 8 nM
Compound: COc1ccc2c(c1)C(=O)N(C[C@@]1(c3ccc(Oc4ccc5cnccc5c4)cc3)NC(=O)NC1=O)C2

Ki [1]: 18 nM
Compound: O=C1NC(=O)[C@](CN2Cc3ccc(F)cc3C2=O)(c2ccc(-c3ccc(C(F)(F)F)cc3)cc2)N1

AUC [2]: 22.2 µM·h
AUC [3]: 36.2 µM·h
t1/2 [4]: 4.4 h
CL [5]: 55 mL/min/kg
Vdss [6]: 0.3 L/kg
Cmax [7]: 4.45 µM
Tmax [8]: 2 h
bioavailability [9]: 18%
INH [10]: 718 nM
INH [17]: 24 nM
INH [11]: 430 nM
INH [12]: > 40 µM
INH [13]: 122 nM
INH [14]: 202 nM
INH [15]: 19 nM
INH [16]: 187 nM
Compound: COc1ccc2c(c1)C(=O)N(C[C@@]1(c3ccc(-c4cnn(C)c4)cc3)NC(=O)NC1=O)C2

Ki [1]: 7 nM
Compound: COc1ccc2c(c1)C(=O)N(C[C@@]1(c3ccc(Oc4ccncc4)cc3)NC(=O)NC1=O)C2
